Target: Protein kinase C alpha type (Mus musculus, UniProt P20444)
Assay: Displacement of [3H]PDBu form mouse PKCalpha by scintillation counting
Outline: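 Partially purified mouse PKCα; competition with [³H]PDBU. ID50 obtained by fitting a sigmoidal competition curve and converted to Ki = ID50/(1+L/Kd). Pure compounds tested at 6–7 concentrations; crude library compounds at a single 1 μM concentration. Triplicates per concentration, at least three experiments; mean ± SEM.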

Row | SMILES | Ki
1 | CN(C)c1ccc(/C=C2/CC(CO)(COC(=O)C3CCCCC3)OC2=O)cc1 (racemic) | 373 nM
2 | CN(C)c1ccc(/C=C2/CC(CO)(COC(=O)c3ccccc3)OC2=O)cc1 (racemic) | 654 nM
3 | Cc1ccccc1C(=O)OCC1(CO)C/C(=C/c2ccccc2)C(=O)O1 (racemic) | 135 nM
4 | Cc1cc(C)c(C(=O)OCC2(CO)C/C(=C/c3ccccc3)C(=O)O2)c(C)c1 (racemic) | 60.2 nM
5 | CC(C)c1cc(C(C)C)c(C(=O)OCC2(CO)C/C(=C/c3ccccc3)C(=O)O2)c(C(C)C)c1 (racemic) | 160 nM
6 | CCCCCCC(=O)OCC1(CO)C/C(=C/c2ccc(N(C)C)cc2)C(=O)O1 (racemic) | 357 nM
7 | CN(C)c1ccc(C(=O)OCC2(CO)C/C(=C/c3ccccc3)C(=O)O2)cc1 (racemic) | 251 nM
8 | O=C1OC(CO)(COC(=O)c2ccc(C(F)(F)F)cc2)C/C1=C/c1ccccc1 (racemic) | 103 nM
9 | Cc1ccc(C(=O)OCC2(CO)C/C(=C/c3ccccc3)C(=O)O2)cc1 (racemic) | 138 nM
10 | CC(C)C(=O)OCC1(CO)C/C(=C/c2cc(C(F)(F)F)cc(C(F)(F)F)c2)C(=O)O1 (racemic) | 82.8 nM
11 | CN(C)c1ccc(/C=C2/CC(CO)(COC(=O)c3ccc(C(F)(F)F)cc3)OC2=O)cc1 (racemic) | 515 nM
12 | Cc1ccc(C(=O)OCC2(CO)C/C(=C/c3ccc(N(C)C)cc3)C(=O)O2)cc1 (racemic) | 406 nM
13 | Cc1cc(C)c(C(=O)OCC2(CO)C/C(=C/c3ccc(N(C)C)cc3)C(=O)O2)c(C)c1 (racemic) | 517 nM
14 | COc1ccc(/C=C2/CC(CO)(COC(=O)c3ccccc3)OC2=O)cc1 (racemic) | 299 nM
15 | CCCCC(CC)C(=O)OCC1(CO)C/C(=C/c2ccc(OC)cc2)C(=O)O1 (racemic) | 53.9 nM
16 | CCCCCC/C=C1/CC(CO)(COC(=O)C2CCCCC2)OC1=O (racemic) | 28.9 nM
17 | COc1ccc(/C=C2/CC(CO)(COC(=O)C3CCCCC3)OC2=O)cc1 (racemic) | 156 nM
18 | CCCCCC/C=C1/CC(CO)(COC(=O)c2ccc(N(C)C)cc2)OC1=O (racemic) | 131 nM
19 | CCCCCC/C=C1/CC(CO)(COC(=O)c2ccc(C(F)(F)F)cc2)OC1=O (racemic) | 55.7 nM
20 | CCCCCC/C=C1/CC(CO)(COC(=O)c2ccc([N+](=O)[O-])cc2)OC1=O (racemic) | 146 nM
21 | CCCCCC/C=C1/CC(CO)(COC(=O)c2ccc(C)cc2)OC1=O (racemic) | 60.2 nM
22 | O=C1OC(CO)(COC(=O)c2ccc([N+](=O)[O-])cc2)C/C1=C/c1ccc(C(F)(F)F)cc1 (racemic) | 164 nM

Row | SMILES | Ki
23 | CCCCC(/C=C1/CC(CO)(COC(=O)C(CC)CCCC)OC1=O)CC (racemic) | 62.7 nM
24 | CCCCC(/C=C1/CC(CO)(COC(=O)c2ccc(C(F)(F)F)cc2)OC1=O)CC (racemic) | 187 nM
25 | O=C1OC(CO)(COC(=O)c2ccc(C(F)(F)F)cc2)C/C1=C/c1ccc(C(F)(F)F)cc1 (racemic) | 72.4 nM
26 | CCCCCCC(=O)OCC1(CO)C/C(=C/c2ccc(C(F)(F)F)cc2)C(=O)O1 (racemic) | 35.4 nM
27 | Cc1ccc(C(=O)OCC2(CO)C/C(=C/c3ccc(C(F)(F)F)cc3)C(=O)O2)cc1 (racemic) | 53 nM
28 | O=C1OC(CO)(COC(=O)C2CCCCC2)C/C1=C/c1ccc(C(F)(F)F)cc1 (racemic) | 31.9 nM
29 | O=C1OC(CO)(COC(=O)c2ccccc2)C/C1=C/c1ccc(C(F)(F)F)cc1 (racemic) | 64.1 nM
30 | COc1ccc(/C=C2/CC(CO)(COC(=O)c3ccc(C(F)(F)F)cc3)OC2=O)cc1 (racemic) | 149 nM
31 | COc1ccc(/C=C2/CC(CO)(COC(=O)c3ccc([N+](=O)[O-])cc3)OC2=O)cc1 (racemic) | 552 nM
32 | CCCCC(/C=C1/CC(CO)(COC(=O)C2CCCCC2)OC1=O)CC (racemic) | 123 nM
33 | CCCCC(/C=C1/CC(CO)(COC(=O)c2ccccc2)OC1=O)CC (racemic) | 312 nM
34 | CCCCCC/C=C1/CC(CO)(COC(=O)c2ccccc2C)OC1=O (racemic) | 49.5 nM
35 | CCCCCC/C=C1/CC(CO)(COC(=O)c2c(C)cc(C)cc2C)OC1=O (racemic) | 41.4 nM
36 | CCCCCCC(=O)OCC1(CO)C/C(=C/c2ccccc2)C(=O)O1 (racemic) | 89.6 nM
37 | CCCCC(CC)C(=O)OCC1(CO)C/C(=C/c2ccccc2)C(=O)O1 (racemic) | 35 nM
38 | Cc1ccc(C(=O)OCC2(CO)C/C(=C/c3ccc([N+](=O)[O-])cc3)C(=O)O2)cc1 (racemic) | 212 nM
39 | O=C1OC(CO)(COC(=O)c2ccc(C(F)(F)F)cc2)C/C1=C/C1CCCCC1 (racemic) | 106 nM
40 | Cc1ccc(C(=O)OCC2(CO)C/C(=C/C3CCCCC3)C(=O)O2)cc1 (racemic) | 110 nM
41 | O=C1OC(CO)(COC(=O)c2ccccc2)C/C1=C/c1ccc([N+](=O)[O-])cc1 (racemic) | 320 nM
42 | CN(C)c1ccc(C(=O)OCC2(CO)C/C(=C/c3ccc([N+](=O)[O-])cc3)C(=O)O2)cc1 (racemic) | 1080 nM
43 | O=C1OC(CO)(COC(=O)C2CCCCC2)C/C1=C/C1CCCCC1 (racemic) | 89.4 nM
44 | O=C1OC(CO)(COC(=O)c2ccccc2)C/C1=C/C1CCCCC1 (racemic) | 203 nM

Row | SMILES | Ki
45 | Cc1ccccc1C(=O)OCC1(CO)C/C(=C/c2ccc([N+](=O)[O-])cc2)C(=O)O1 (racemic) | 171 nM
46 | CC(C)c1cc(C(C)C)c(C(=O)OCC2(CO)C/C(=C/c3ccc([N+](=O)[O-])cc3)C(=O)O2)c(C(C)C)c1 (racemic) | 124 nM
47 | CCCCC(/C=C1/CC(CO)(COC(=O)c2ccccc2C)OC1=O)CC (racemic) | 189 nM
48 | CCCCC(/C=C1/CC(CO)(COC(=O)c2c(C(C)C)cc(C(C)C)cc2C(C)C)OC1=O)CC (racemic) | 187 nM
49 | Cc1cc(C)c(C(=O)OCC2(CO)C/C(=C/c3ccc(C(F)(F)F)cc3)C(=O)O2)c(C)c1 (racemic) | 25.1 nM
50 | CN(C)c1ccc(C(=O)OCC2(CO)C/C(=C/C3CCCCC3)C(=O)O2)cc1 (racemic) | 305 nM
51 | CCCCC(CC)C(=O)OCC1(CO)C/C(=C/c2ccc([N+](=O)[O-])cc2)C(=O)O1 (racemic) | 73.5 nM
52 | CCCCCCC(=O)OCC1(CO)C/C(=C/C2CCCCC2)C(=O)O1 (racemic) | 77.5 nM
53 | Cc1ccccc1C(=O)OCC1(CO)C/C(=C/C2CCCCC2)C(=O)O1 (racemic) | 110 nM
54 | CCCCCCC(=O)OCC1(CO)C/C(=C/c2ccc([N+](=O)[O-])cc2)C(=O)O1 (racemic) | 93.8 nM
55 | CCCCC(CC)C(=O)OCC1(CO)C/C(=C\c2ccc([N+](=O)[O-])cc2)C(=O)O1 (racemic) | 3.1 nM
56 | CC(C)c1cc(C(C)C)c(C(=O)OCC2(CO)C/C(=C/C3CCCCC3)C(=O)O2)c(C(C)C)c1 (racemic) | 174 nM
57 | O=C1OC(CO)(COC(=O)c2ccccc2)C/C1=C/c1ccccc1 (racemic) | 232 nM
58 | CCCCC(CC)C(=O)OCC1(CO)C/C(=C/C2CCCCC2)C(=O)O1 (racemic) | 30.2 nM
59 | COc1ccc(C(=O)OCC2(CO)C/C(=C/C3CCCCC3)C(=O)O2)cc1 (racemic) | 261 nM
60 | O=C1OC(CO)(COC(=O)C2CCCCC2)C/C1=C/c1ccc([N+](=O)[O-])cc1 (racemic) | 105 nM
61 | CCCCCC/C=C1/CC(CO)(COC(=O)C(CC)CCCC)OC1=O (racemic) | 15.2 nM
62 | O=C1OC(CO)(COC(=O)c2ccc([N+](=O)[O-])cc2)C/C1=C/c1ccccc1 (racemic) | 438 nM
63 | COc1ccc(C(=O)OCC2(CO)C/C(=C/c3ccccc3)C(=O)O2)cc1 (racemic) | 492 nM
64 | COc1ccc(/C=C2/CC(CO)(COC(=O)c3ccc(C)cc3)OC2=O)cc1 (racemic) | 181 nM
65 | CC(C)C(=O)OCC1(CO)C/C(=C/c2cccc(C(F)(F)F)c2)C(=O)O1 (racemic) | 70.2 nM
66 | COc1ccc(/C=C2/CC(CO)(COC(=O)c3ccccc3C)OC2=O)cc1 (racemic) | 173 nM

Row | SMILES | Ki
67 | CCCCC(/C=C1/CC(CO)(COC(=O)c2ccc(OC)cc2)OC1=O)CC (racemic) | 234 nM
68 | CCCCCCC(=O)OCC1(CO)C/C(=C/C(CC)CCCC)C(=O)O1 (racemic) | 74.5 nM
69 | COc1ccc(C(=O)OCC2(CO)C/C(=C/c3ccc(C(F)(F)F)cc3)C(=O)O2)cc1 (racemic) | 86.5 nM
70 | Cc1ccccc1C(=O)OCC1(CO)C/C(=C/c2ccc(C(F)(F)F)cc2)C(=O)O1 (racemic) | 47.8 nM
71 | CN(C)c1ccc(C(=O)OCC2(CO)C/C(=C/c3ccc(C(F)(F)F)cc3)C(=O)O2)cc1 (racemic) | 95 nM
72 | CCCCCC/C=C1/CC(CO)(COC(=O)c2ccc(OC)cc2)OC1=O (racemic) | 105 nM
73 | CCCCCC/C=C1/CC(CO)(COC(=O)c2ccccc2)OC1=O (racemic) | 98.5 nM
74 | CC(C)c1cc(C(C)C)c(C(=O)OCC2(CO)C/C(=C/c3ccc(N(C)C)cc3)C(=O)O2)c(C(C)C)c1 (racemic) | 660 nM
75 | Cc1ccccc1C(=O)OCC1(CO)C/C(=C/c2ccc(N(C)C)cc2)C(=O)O1 (racemic) | 376 nM
76 | CCCCCCC(=O)OCC1(CO)C/C(=C/c2ccc(OC)cc2)C(=O)O1 (racemic) | 113 nM
77 | Cc1cc(C)c(C(=O)OCC2(CO)C/C(=C/c3ccc([N+](=O)[O-])cc3)C(=O)O2)c(C)c1 (racemic) | 37.5 nM
78 | CCCCC(/C=C1/CC(CO)(COC(=O)c2c(C)cc(C)cc2C)OC1=O)CC (racemic) | 66.1 nM
79 | O=C1OC(CO)(COC(=O)c2ccc([N+](=O)[O-])cc2)C/C1=C/C1CCCCC1 (racemic) | 426 nM
80 | O=C1OC(CO)(COC(=O)C2CCCCC2)C/C1=C/c1ccccc1 (racemic) | 108 nM
81 | Cc1cc(C)c(C(=O)OCC2(CO)C/C(=C/C3CCCCC3)C(=O)O2)c(C)c1 (racemic) | 69.4 nM
82 | CC(C)c1cc(C(C)C)c(C(=O)OCC2(CO)C/C(=C/c3ccc(C(F)(F)F)cc3)C(=O)O2)c(C(C)C)c1 (racemic) | 70 nM
83 | O=C1OC(CO)(COC(=O)c2ccc(C(F)(F)F)cc2)C/C1=C/c1ccc([N+](=O)[O-])cc1 (racemic) | 176 nM
84 | CCCCC(/C=C1/CC(CO)(COC(=O)c2ccc(C)cc2)OC1=O)CC (racemic) | 171 nM
85 | CC(CC(=O)OCC1(CO)C/C(=C/c2cccc(C(F)(F)F)c2)C(=O)O1)CC(C)(C)C (racemic; form 1) | 13.3 nM

Reference: ChEMBL document CHEMBL1139414, “Conformationally constrained analogues of diacylglycerol. 29. Cells sort diacylglycerol-lactone chemical zip codes to produce diverse and selective biological activities” (J Med Chem, 2008)
